Laboratory results reported in publication PMC7261135 (Journal of medicinal chemistry, 2020).
Read-outs that look alike come from different tables or passages of the source. Blank lines part the entries; values can stand above or below the compound they belong to.

How the values were obtained:
[1] = solution stability at pH 5.0, 7.4, 9.4; format: physicochemical
[2] = liver microsomal stability; format: in vitro ADME, rat
[3] = biological target: T1, mGluR4 (Homo sapiens, UniProt Q14833); assay: mGluR4 Gi fold shift assay; format: cell-based
Outline: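 Split-luciferase GloSensor cAMP biosensor read-out of Gi-coupled mGluR4 signalling. L-SOP concentration-response curves were run with test compound at 3.0 μM and the leftward shift measured; efficacy given relative to glutamate maximum. Data from NIMH PDSP, averaged over at least three independent determinations run in triplicate.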

[4] = biological target: T1, mGluR4; assay: competitive binding assay with [^3H]4 in mGluR4 transfected CHO cells
[5] = in vitro plasma stability; format: in vitro ADME; details: rat plasma (rat serum)
Outline: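 Test compound incubated in rat serum, with diltiazem run alongside as assay QC control.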

[6] = Log D7.4, scaled-down shake flask method using [^18F]15; format: physicochemical; details: octanol/phosphate buffer, pH 7.4
Outline: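 Radiolabelled test compound (74 kBq) was partitioned between octanol and pH 7.4 phosphate buffer, vortexed 2 min and centrifuged 2 min, and both phases were sampled. An octanol aliquot went into fresh octanol/buffer and the cycle was repeated to give six sets. Gamma counting; Log D = log(octanol counts × 10 / buffer counts).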

[7] = biological target: T2, mGluR4 (Rattus norvegicus, UniProt P31423); assay: PET blocking studies of [^18F]15 binding; format: in vivo, Sprague Dawley rats; details: rats
Outline: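 Male Sprague Dawley rats under isoflurane/nitrous oxide (1.0–1.5% isoflurane) with a tail-vein catheter. Blocker 1, 2 or 3 mg/kg in saline with 10% DMSO, 5% Tween-20, 85% PBS, given 1 min before iv tracer (18–34 MBq). Dynamic PET 60 min, CT for attenuation correction, MLEM reconstruction. Regional time-activity curves; blocking as percent change from baseline scans.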

[8] = biological target: T2, mGluR4; assay: PET imaging of [^18F]15, baseline; format: in vivo, Sprague Dawley rats; details: rats
[9] = ex vivo biodistribution of [^18F]15; format: in vivo; details: male Sprague Dawley rats
[10] = rat liver microsomes with NADPH

T2 sequence (P31423 33-912): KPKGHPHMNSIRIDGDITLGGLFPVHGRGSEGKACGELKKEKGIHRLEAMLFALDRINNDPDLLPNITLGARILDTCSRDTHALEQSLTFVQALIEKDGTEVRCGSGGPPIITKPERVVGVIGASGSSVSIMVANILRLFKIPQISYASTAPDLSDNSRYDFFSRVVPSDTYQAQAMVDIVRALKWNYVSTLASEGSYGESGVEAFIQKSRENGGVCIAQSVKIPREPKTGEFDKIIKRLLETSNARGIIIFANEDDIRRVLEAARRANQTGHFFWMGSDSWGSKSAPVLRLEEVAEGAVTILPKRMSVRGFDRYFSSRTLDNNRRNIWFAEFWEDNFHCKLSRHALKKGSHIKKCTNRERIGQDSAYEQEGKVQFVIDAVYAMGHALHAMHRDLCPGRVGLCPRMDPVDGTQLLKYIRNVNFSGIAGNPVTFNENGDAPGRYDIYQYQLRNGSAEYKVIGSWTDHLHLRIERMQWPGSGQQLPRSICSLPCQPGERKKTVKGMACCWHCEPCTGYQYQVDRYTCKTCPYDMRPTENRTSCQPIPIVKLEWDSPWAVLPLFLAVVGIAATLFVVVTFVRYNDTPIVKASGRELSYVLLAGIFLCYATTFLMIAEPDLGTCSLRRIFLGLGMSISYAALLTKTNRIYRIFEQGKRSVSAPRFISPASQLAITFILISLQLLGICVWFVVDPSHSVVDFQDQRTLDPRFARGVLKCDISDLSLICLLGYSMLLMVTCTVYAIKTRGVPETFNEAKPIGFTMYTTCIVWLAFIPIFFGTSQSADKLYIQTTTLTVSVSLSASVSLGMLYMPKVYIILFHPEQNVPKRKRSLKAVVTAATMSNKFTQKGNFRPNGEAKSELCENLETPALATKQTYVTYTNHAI
T1 sequence (Q14833 33-912): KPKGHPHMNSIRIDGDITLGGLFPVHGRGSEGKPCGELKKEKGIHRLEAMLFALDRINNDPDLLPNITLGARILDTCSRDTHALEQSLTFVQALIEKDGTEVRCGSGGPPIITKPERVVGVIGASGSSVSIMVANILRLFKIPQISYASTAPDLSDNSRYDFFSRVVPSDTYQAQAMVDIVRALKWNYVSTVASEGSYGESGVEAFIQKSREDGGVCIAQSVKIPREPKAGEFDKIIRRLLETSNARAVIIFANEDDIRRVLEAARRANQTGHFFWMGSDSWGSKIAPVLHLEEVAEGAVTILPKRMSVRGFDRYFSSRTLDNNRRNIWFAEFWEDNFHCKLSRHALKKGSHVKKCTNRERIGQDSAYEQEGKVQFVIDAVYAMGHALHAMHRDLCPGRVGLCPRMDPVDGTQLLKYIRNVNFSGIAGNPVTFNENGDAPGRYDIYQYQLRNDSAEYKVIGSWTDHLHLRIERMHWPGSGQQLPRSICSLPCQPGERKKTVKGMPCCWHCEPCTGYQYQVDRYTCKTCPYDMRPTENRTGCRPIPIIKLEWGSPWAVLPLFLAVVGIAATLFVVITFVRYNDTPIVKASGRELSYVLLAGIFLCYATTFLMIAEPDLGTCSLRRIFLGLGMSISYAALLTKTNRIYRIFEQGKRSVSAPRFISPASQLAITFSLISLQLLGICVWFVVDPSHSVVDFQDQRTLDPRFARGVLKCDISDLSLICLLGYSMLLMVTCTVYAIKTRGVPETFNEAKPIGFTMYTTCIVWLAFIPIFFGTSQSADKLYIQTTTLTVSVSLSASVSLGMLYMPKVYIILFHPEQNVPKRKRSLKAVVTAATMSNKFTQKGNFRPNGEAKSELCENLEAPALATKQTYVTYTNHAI

SMILES: [2H]C([2H])(F)Sc1cc(NC(=O)c2ccccn2)ccc1Cl [Compound 15, N-(4-Chloro-3-((fluoromethyl-d2)thio)phenyl)picolinamide]
The solution stability: The intact ± SEM at 120 min ([1]; pH = 5.0): 87.1 ± 0.9%
The solution stability: The intact ± SEM at 120 min ([1]; pH = 7.4): 88.3 ± 1.9%
The solution stability: The intact ± SEM at 120 min ([1]; pH = 9.4): 84.3 ± 1.8%
microsomal CLint ([2]; rat, liver microsomes): 24.2 µL/min/mg
leftward shift of agonist (L-SOP) response curve ([3]; at 3.0 μM): 7.5 fold
Emax at 3 µM ([3]; read-out: Glu Max efficacy): 98.3%
IC50 [4]: 3.5 ± 0.5 nM
The plasma stability: The intact ± SEM at 120 (min%) [5]: 84.5 ± 10.2%
logD [6]: 3.82

SMILES: CSc1cc(NC(=O)c2ccccn2)ccc1Cl [Compound 13]
The solution stability: The intact ± SEM at 120 min ([1]; pH = 5.0): 85.9 ± 0.8%
The solution stability: The intact ± SEM at 120 min ([1]; pH = 7.4): 87.9 ± 3.4%
The solution stability: The intact ± SEM at 120 min ([1]; pH = 9.4): 89.3 ± 1.3%
The microsome stability Clint [2, 10]: 54.8 μL/min /mg protein
The microsome stability t1/2 [2, 10]: 25.3 min
IC50 ([4]; read-out: IC50±SE, mGluR4 transfected CHO cells, 2 nM [^3H]4, test compound 0.01 nM to 10 μM): 3.5 ± 0.7 nM
The plasma stability: The intact ± SEM at 120 (min%) [5]: 91.5 ± 2.5%
blocking of [^18F]15 binding in striatum ([7]; blocking agent 1 mg/kg): 18%
blocking of [^18F]15 binding in striatum ([7]; blocking agent 2 mg/kg): 20%
blocking of [^18F]15 binding in striatum ([7]; blocking agent 3 mg/kg): 28%
blocking of [^18F]15 binding in the whole brain ([7]; blocking agent 1, 2 or 3 mg/kg, 1 min before tracer): 22–25%

SMILES: COc1cc(NC(=O)c2ccccn2)ccc1Cl [Compound 4]
The solution stability: The intact ± SEM at 120 min ([1]; pH = 5.0): 92.7 ± 3.1%
The solution stability: The intact ± SEM at 120 min ([1]; pH = 7.4): 97.3 ± 1.1%
The solution stability: The intact ± SEM at 120 min ([1]; pH = 9.4): 89.1 ± 2.1%
The plasma stability: The intact ± SEM at 120 (min%) [5]: 98.2 ± 6.3%

Second part, the compound after the results:

The solution stability: The intact ± SEM at 120 min ([1]; pH = 5.0): 94.7 ± 1.4%
The solution stability: The intact ± SEM at 120 min ([1]; pH = 7.4): 99.0 ± 5.7%
The solution stability: The intact ± SEM at 120 min ([1]; pH = 9.4): 69.8 ± 2.6%
The plasma stability: The intact ± SEM at 120 (min%) [5]: 49.0 ± 10.6%
SMILES: COc1ccc([C@@H]2Sc3ccccc3N(CCN(C)C)C(=O)[C@@H]2OC(C)=O)cc1 [Diltiazem]

time of highest accumulation in the thalamus ([8]; after administration of the ligand): about 2 min
maximum average uptake in the thalamus ([8]; time interval 1–10 min after administration): 1.77±0.26 % ID/cc
accumulation in brain ([9]; at 10 min after iv injection): 0.41±0.18 % ID/g
accumulation in heart ([9]; at 20 min after iv injection): 0.50±0.08 % ID/g
accumulation in liver ([9]; at 20 min after iv injection): 1.33±0.12 % ID/g
accumulation in lungs ([9]; at 20 min after iv injection): 0.58±0.17 % ID/g
accumulation in kidneys ([9]; at 30 min after iv injection): 0.93±0.57 % ID/g
SMILES: [2H]C([2H])([18F])Sc1cc(NC(=O)c2ccccn2)ccc1Cl [[^18F]15, [^18F]-N-(4-chloro-3-((fluoromethyl-d2)thio)phenyl)-picolinamide]
